According to ChEMBL document CHEMBL4364254 (J Med Chem, 2019):
Calls of active or inactive are those of the source. No cut-off for these calls is given here.

Key:
Cytochrome P450 3A4 = Cytochrome P450 3A4 (Homo sapiens, UniProt P08684); experiment: Induction of CYP3A4 in human HepaRG cells at 10 uM measured after 24 hrs by qRT-PCR analysis relative to rifampicin; type: ADME, cell-based; details: hepatocytes
In short: (§1)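 Cryopreserved HepaRG cells were plated on collagen I in Williams' E medium with GlutaMAX. Positive controls were omeprazole 50 μM (CYP1A2), phenobarbital 1 mM (CYP2B6) and rifampicin 10 μM (CYP3A4). mRNA was read by TaqMan qPCR with GAPDH as reference, using ΔΔCt, and expressed as % of the positive control.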

[1] = target: Muscarinic acetylcholine receptor M2 (Homo sapiens, UniProt P08172); experiment: Displacement of [3H]AF-DX 384 from recombinant human M2 receptor after 60 mins by scintillation counting analysis
[2] = Cmax in C57BL6 mouse plasma at 0.3 mg/kg, po measured at 2 hrs post dose by LC-MS/MS analysis; type: ADME, organism-based; set-up: dose 0.3 mg/kg, route oral
In short: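 Female C57BL6 mice, 8 weeks old, received a single oral dose of 0.3 mg/kg in 1% NMP/0.3% Tween 80 in 0.5% Na-CMC. […] Maximum observed concentrations are reported; plasma clearance and half-life come from PK analysis.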

[3] = target: Beta-2 adrenergic receptor (Homo sapiens, UniProt P07550); experiment: Displacement of [3H](-)CGP12177 from recombinant human beta2 adrenergic receptor after 120 mins by scintillation counting analysis
Chain of Beta-2 adrenergic receptor (P07550 whole entry): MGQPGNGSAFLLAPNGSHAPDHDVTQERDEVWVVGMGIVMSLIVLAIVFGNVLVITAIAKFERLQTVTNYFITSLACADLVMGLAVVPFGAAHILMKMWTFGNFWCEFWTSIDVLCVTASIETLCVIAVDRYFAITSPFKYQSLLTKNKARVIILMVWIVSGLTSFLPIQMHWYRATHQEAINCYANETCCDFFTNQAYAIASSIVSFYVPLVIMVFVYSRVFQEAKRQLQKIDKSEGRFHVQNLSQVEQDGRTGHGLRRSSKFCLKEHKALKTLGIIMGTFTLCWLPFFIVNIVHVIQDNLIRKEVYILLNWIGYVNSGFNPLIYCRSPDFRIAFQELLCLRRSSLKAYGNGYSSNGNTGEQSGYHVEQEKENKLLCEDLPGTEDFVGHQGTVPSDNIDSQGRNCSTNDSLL

[4] = Displacement of [3H]batrachotoxinin from rat brain voltage-gated sodium ion channel site 2 after 60 mins by scintillation counting analysis
[5] = Displacement of [125I]alpha-dendrotoxin from rat brain voltage-gated potassium ion channel after 60 mins by scintillation counting analysis
[6] = target: cGMP-inhibited 3',5'-cyclic phosphodiesterase 3A (Homo sapiens, UniProt Q14432); experiment: Activity at human recombinant PDE3A using [3H]cAMP as substrate measured after 15 mins by scintillation counting analysis
Chain of cGMP-inhibited 3',5'-cyclic phosphodiesterase 3A (Q14432 whole entry): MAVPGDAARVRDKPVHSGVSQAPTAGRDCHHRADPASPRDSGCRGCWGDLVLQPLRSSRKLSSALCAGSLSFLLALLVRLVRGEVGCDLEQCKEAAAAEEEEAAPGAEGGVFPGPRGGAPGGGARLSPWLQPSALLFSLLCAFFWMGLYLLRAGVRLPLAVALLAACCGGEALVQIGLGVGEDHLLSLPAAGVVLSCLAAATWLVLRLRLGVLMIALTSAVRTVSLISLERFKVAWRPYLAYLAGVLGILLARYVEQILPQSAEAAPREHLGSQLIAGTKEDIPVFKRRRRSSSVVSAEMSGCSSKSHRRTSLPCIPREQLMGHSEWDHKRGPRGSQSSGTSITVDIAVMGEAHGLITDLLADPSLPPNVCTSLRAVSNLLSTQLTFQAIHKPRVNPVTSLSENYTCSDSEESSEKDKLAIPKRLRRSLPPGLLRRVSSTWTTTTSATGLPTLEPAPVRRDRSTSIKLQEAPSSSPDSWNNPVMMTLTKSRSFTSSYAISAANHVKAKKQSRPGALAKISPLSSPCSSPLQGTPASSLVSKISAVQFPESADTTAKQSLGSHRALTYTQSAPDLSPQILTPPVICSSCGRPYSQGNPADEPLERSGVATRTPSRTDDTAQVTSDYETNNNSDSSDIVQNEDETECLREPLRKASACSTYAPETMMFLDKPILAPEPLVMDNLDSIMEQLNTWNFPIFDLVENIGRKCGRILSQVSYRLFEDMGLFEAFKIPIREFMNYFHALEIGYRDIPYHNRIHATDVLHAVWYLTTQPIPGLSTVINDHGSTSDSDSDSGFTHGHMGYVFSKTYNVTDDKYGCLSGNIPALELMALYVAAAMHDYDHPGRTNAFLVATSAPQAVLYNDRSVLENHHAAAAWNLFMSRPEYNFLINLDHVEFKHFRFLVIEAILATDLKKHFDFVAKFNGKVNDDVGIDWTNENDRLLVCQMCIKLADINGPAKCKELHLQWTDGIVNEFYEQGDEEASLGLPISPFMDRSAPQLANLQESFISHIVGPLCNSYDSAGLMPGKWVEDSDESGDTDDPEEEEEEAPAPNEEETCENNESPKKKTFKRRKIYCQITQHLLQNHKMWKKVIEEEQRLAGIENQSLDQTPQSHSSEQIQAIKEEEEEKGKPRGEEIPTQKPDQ

[7] = target: Sodium-dependent dopamine transporter (Homo sapiens, UniProt Q01959); experiment: Displacement of [3H]BTCP from recombinant human dopamine transporter after 120 mins by scintillation counting analysis
Chain of Sodium-dependent dopamine transporter (Q01959 whole entry): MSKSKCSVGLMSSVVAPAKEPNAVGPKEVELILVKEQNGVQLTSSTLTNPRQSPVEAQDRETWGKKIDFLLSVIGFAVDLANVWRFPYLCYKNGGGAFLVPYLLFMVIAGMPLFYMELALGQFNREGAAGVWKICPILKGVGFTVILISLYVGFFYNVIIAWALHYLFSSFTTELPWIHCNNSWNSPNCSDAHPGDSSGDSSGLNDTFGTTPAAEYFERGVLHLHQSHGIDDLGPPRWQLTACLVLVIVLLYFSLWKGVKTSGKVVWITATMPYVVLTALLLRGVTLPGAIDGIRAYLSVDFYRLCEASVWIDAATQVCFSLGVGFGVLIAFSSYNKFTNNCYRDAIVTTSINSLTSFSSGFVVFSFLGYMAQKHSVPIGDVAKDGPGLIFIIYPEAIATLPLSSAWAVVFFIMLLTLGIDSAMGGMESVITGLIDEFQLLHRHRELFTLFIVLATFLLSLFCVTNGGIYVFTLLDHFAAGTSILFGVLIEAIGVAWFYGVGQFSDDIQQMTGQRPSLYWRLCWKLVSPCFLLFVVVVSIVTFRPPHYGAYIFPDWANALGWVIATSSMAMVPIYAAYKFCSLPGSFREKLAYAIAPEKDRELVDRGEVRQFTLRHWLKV

[8] = Half life in Sprague-Dawley rat plasma at 1 mg/kg, po by LC-MS/MS analysis; type: ADME, organism-based
D(2) dopamine receptor = D(2) dopamine receptor (Homo sapiens, UniProt P14416); experiment: Displacement of [3H]7-OH-DPAT from recombinant human D2s receptor after 60 mins by scintillation counting analysis
Acetylcholinesterase = Acetylcholinesterase (Homo sapiens, UniProt P22303); experiment: Activity at human recombinant ACHE using acetylthiocholine as substrate measured after 30 mins by spectrophotometric assay
[9] = target: Sodium-dependent noradrenaline transporter (Homo sapiens, UniProt P23975); experiment: Displacement of [3H]nisoxetine from recombinant human norepinephrine transporter after 120 mins by scintillation counting analysis
Chain of Sodium-dependent noradrenaline transporter (P23975 whole entry): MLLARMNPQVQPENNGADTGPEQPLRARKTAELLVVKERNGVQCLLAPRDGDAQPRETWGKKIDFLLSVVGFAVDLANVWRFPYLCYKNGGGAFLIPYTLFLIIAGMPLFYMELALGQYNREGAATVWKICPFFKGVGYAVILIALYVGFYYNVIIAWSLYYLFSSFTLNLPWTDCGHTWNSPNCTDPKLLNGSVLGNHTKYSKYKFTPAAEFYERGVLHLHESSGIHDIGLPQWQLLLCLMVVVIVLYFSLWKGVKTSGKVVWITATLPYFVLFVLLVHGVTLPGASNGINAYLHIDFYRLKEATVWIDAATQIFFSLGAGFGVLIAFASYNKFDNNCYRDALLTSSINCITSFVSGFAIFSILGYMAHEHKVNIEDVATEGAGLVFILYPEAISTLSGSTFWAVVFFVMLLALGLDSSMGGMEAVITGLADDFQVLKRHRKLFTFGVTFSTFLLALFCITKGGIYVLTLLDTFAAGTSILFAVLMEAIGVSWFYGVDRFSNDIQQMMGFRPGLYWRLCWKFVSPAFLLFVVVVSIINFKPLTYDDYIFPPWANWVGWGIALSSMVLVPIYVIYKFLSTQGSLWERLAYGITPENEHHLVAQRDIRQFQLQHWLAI

[10] = target: 5-hydroxytryptamine receptor 1B (Homo sapiens, UniProt P28222); experiment: Displacement of [3H]GR125743 from recombinant human 5HT1B after 60 mins by scintillation counting analysis
Chain of 5-hydroxytryptamine receptor 1B (P28222 whole entry): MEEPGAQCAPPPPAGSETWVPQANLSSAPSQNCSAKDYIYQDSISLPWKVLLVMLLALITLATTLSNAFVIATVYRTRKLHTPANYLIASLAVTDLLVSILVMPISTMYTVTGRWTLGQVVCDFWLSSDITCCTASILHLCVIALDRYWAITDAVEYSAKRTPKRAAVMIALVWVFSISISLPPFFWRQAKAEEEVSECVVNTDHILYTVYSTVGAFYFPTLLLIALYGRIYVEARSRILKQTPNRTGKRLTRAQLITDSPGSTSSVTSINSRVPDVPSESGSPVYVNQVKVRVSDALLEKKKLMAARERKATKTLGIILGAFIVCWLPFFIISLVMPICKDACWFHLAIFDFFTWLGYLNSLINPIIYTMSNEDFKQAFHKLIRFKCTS

Adenosine receptor A2a = Adenosine receptor A2a (Homo sapiens, UniProt P29274); experiment: Displacement of [3H]CGS21680 from recombinant human adenosine A2A receptor after 120 mins by scintillation counting analysis
[11] = target: Muscarinic acetylcholine receptor M1 (Homo sapiens, UniProt P11229); experiment: Displacement of [3H]pirenzepine from recombinant human M1 receptor after 60 mins by scintillation counting analysis
Chain of Muscarinic acetylcholine receptor M1 (P11229 whole entry): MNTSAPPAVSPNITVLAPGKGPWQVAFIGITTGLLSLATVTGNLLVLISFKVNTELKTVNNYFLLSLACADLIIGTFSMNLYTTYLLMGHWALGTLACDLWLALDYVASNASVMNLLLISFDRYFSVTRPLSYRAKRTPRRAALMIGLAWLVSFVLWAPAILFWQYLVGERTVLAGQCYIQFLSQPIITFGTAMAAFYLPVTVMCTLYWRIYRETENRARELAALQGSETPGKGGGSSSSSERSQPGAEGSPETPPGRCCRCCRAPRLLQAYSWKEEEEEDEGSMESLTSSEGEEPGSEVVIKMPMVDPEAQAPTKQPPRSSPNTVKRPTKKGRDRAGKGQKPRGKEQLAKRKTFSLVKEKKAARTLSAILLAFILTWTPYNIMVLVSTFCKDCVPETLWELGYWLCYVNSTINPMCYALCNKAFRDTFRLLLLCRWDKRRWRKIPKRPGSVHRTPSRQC

Histamine H1 receptor = Histamine H1 receptor (Homo sapiens, UniProt P35367); experiment: Displacement of [3H]pyrilamine from recombinant human H1 receptor after 60 mins by scintillation counting analysis
Chain of Histamine H1 receptor (P35367 whole entry): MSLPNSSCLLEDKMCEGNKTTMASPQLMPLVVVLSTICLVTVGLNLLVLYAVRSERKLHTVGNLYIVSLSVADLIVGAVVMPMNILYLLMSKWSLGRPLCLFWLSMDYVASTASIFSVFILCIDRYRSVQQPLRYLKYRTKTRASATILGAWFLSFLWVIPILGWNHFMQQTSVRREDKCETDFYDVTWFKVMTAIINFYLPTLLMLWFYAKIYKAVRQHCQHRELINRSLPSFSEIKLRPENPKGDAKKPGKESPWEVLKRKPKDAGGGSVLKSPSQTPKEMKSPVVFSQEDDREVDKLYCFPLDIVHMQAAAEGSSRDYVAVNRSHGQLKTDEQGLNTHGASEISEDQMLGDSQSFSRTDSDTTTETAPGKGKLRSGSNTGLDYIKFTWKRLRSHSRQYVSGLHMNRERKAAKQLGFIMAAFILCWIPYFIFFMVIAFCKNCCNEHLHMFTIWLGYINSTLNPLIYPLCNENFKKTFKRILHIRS

[12] = target: 5-hydroxytryptamine receptor 2A (Homo sapiens, UniProt P28223); experiment: Displacement of [125I](+/-)DOI from recombinant human 5HT2A receptor after 60 mins by scintillation counting analysis
Chain of 5-hydroxytryptamine receptor 2A (P28223 whole entry): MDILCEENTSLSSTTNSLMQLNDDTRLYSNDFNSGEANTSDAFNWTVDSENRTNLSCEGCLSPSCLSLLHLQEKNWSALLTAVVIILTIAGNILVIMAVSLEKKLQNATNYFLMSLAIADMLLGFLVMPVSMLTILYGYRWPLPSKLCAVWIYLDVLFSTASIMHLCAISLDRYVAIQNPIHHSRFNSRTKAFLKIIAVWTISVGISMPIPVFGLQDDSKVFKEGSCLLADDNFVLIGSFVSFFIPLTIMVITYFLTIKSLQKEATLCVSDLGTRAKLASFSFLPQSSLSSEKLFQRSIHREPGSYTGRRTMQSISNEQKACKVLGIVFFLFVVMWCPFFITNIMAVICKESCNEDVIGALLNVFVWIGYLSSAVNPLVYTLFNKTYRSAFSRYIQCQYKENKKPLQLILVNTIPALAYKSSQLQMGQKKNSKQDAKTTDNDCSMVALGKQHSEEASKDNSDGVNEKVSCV

[13] = target: Cholecystokinin receptor type A (Homo sapiens, UniProt P32238); experiment: Displacement of [125I]CCK-8s from recombinant human CCK1 receptor after 60 mins by scintillation counting analysis
[14] = target: Prostaglandin G/H synthase 2 (Homo sapiens, UniProt P35354); experiment: Activity at human recombinant COX2 using arachidonic acid as substrate measured after 5 mins by ADHP reagent based fluorescence assay
[15] = target: Voltage-dependent L-type calcium channel subunit alpha-1C (Rattus norvegicus, UniProt P22002); experiment: Displacement of [3H]nitrendipine from rat brain Cav1.2 dihydropyridine site after 90 mins by scintillation counting analysis
[16] = target: 5-hydroxytryptamine receptor 2B (Homo sapiens, UniProt P41595); experiment: Displacement of [125I](+/-)DOI from recombinant human 5HT2B receptor after 60 mins by scintillation counting analysis
Mus musculus = experiment: Anti-hepatosteatosis activity in ethanol-induced C57BL/6 mouse model of hepatic steatosis assessed as reduction in hepatic lipid accumulation at 0.03 to 0.3 mg/kg, po administered once daily via gavage for last 2 weeks of study measured post-last dose by oil red O staining-based light microscopic analysis; type: functional, organism-based
In short: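 Female C57BL/6J mice (9 weeks old, 19–21 g) were kept on Lieber–DeCarli liquid diet, with ethanol raised from 1 to 5% (v/v) over 15 d and then held for 4 weeks, pair-fed. Dosing was 0.03, 0.1 or 0.3 mg/kg by oral gavage once daily for the last 2 weeks, in 0.5% Na-CMC/1% NMP/0.3% Tween 80. Read-outs were Oil Red O on 10 μm liver sections imaged at 10× and liver weight normalized to brain weight. n = 6–10 per group; t test versus ethanol + vehicle.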

Cytochrome P450 1A2 = Cytochrome P450 1A2 (Homo sapiens, UniProt P05177); experiment: Induction of CYP1A2 in human HepaRG cells at 10 uM measured after 24 hrs by qRT-PCR analysis relative to omeprazole; type: ADME, cell-based; details: hepatocytes
In short: as §1, with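 “GlutaMAX. On day 4 they were treated with 10 μM compound in serum-free induction medium for 24 h at 37 °C; the vehicle was 1% DMSO.” for “GlutaMAX.”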

Histamine H2 receptor = Histamine H2 receptor (Homo sapiens, UniProt P25021); experiment: Displacement of [125I]APT from recombinant human H2 receptor after 120 mins by scintillation counting analysis
Chain of Histamine H2 receptor (P25021 whole entry): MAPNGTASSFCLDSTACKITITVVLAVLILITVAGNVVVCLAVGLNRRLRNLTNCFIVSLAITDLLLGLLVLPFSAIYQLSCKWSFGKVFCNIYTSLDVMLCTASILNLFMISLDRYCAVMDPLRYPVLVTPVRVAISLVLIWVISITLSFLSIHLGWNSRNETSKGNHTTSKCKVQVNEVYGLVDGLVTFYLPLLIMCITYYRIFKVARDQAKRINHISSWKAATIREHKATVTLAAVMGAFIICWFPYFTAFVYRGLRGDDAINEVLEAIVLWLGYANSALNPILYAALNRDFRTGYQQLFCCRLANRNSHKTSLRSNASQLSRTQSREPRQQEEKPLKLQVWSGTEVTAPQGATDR

Glucocorticoid receptor = Glucocorticoid receptor (Homo sapiens, UniProt P04150); experiment: Displacement of [3H]dexamethasone from recombinant human GR after 360 mins by scintillation counting analysis

O=C(Nc1ccc(OC(F)F)nc1)NC1CCN(c2ncnc3c2nc(-c2ccccc2Cl)n3-c2ccc(Cl)cc2)CC1
Activity (Cytochrome P450 3A4): < 10%
EC50 [1]: > 10 µM
IC50 [1]: > 10 µM
Cmax [2]: 940 ng/mL
EC50 [3]: > 10 µM
IC50 [3]: > 10 µM
EC50 [4]: > 10 µM
IC50 [4]: > 10 µM
EC50 [5]: > 10 µM
IC50 [5]: > 10 µM
EC50 [6]: > 10 µM
IC50 [6]: > 10 µM
EC50 [7]: > 10 µM
IC50 [7]: > 10 µM
half-life [8]: 9.9 h
EC50 (D(2) dopamine receptor): > 10 µM
IC50 (D(2) dopamine receptor): > 10 µM
EC50 (Acetylcholinesterase): > 10 µM
IC50 (Acetylcholinesterase): > 10 µM
EC50 [9]: > 10 µM
IC50 [9]: > 10 µM
EC50 [10]: > 10 µM
IC50 [10]: > 10 µM
EC50 (Adenosine receptor A2a): > 10 µM
IC50 (Adenosine receptor A2a): > 10 µM
EC50 [11]: > 10 µM
IC50 [11]: > 10 µM
EC50 (Histamine H1 receptor): > 10 µM
IC50 (Histamine H1 receptor): > 10 µM
EC50 [12]: > 10 µM
IC50 [12]: > 10 µM
EC50 [13]: > 10 µM
IC50 [13]: > 10 µM
EC50 [14]: > 10 µM
IC50 [14]: > 10 µM
EC50 [15]: > 10 µM
IC50 [15]: > 10 µM
EC50 [16]: > 10 µM
IC50 [16]: > 10 µM
Activity (Mus musculus): Active
Activity (Cytochrome P450 1A2): < 1%
EC50 (Histamine H2 receptor): > 10 µM
IC50 (Histamine H2 receptor): > 10 µM
EC50 (Glucocorticoid receptor): > 10 µM
IC50 (Glucocorticoid receptor): > 10 µM
